The structures appear in SMILES notation.

For series [1], the system named is Pseudomonas aeruginosa. Put plainly: Compound was tested for antimicrobial activity against Pseudomonas aeruginosa PAO1. The class given is functional. The method in brief:
(§1)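 Agar dilution on Mueller-Hinton agar with serial 2-fold dilutions; plate concentrations 0.006 to 100 µg/mL. Inoculum about 10^6 cfu/mL. Plates incubated at 37 °C for 18 h. MIC is the lowest concentration preventing visible growth.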

The subject of series [2] is Escherichia coli. Put plainly: Compound was tested for antimicrobial activity in mice infected with Escherichia coli KC-14 after peroral administration. Type of series: functional. Conditions: po. The method, boiled down:
(§2)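 Male ddy mice (20 ± 2 g), groups of 10, were infected ip with 0.5 mL of bacteria at 10 or 100 times the 50% lethal dose. Compound was suspended in 0.5% sodium carboxymethyl cellulose and given orally 1 h postinfection. Survival was scored after 1 week.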

For series [3], the system named is Mus musculus. The series is described as follows: Compound was tested for antimicrobial activity in mice infected with Pseudomonas aeruginosa E2,po. Type of series: functional. The method, boiled down:
(§3)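 Male ddy mice (20 ± 2 g, groups of 10) received an intraperitoneal inoculum of 0.5 mL bacterial dilution at 10 or 100 times the 50% lethal dose. Compound was suspended in 0.5% sodium carboxymethyl cellulose and given orally 1 h postinfection.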

Series [4] deals with Mus musculus. The series is described as follows: Compound was tested for antimicrobial activity in mice infected with Staphylococcus aureus smith. po. Type of series: functional. The method, boiled down: as §3
Series [5] has as its system Proteus vulgaris. The series is described as follows: Compound was tested for antimicrobial activity against Proteus vulgaris OX-19. Type of series: functional. The method in brief: as §1
For series [6], the system named is Escherichia coli. Put plainly: Compound was tested for antimicrobial activity against Escherichia coli KC-14. The class given is functional. The method in brief:
as §1

Series [7] has as its system Bacillus subtilis. The series is described as follows: Compound was tested for antimicrobial activity against Bacillus subtilis ATCC 6633. The class given is functional. The method, boiled down: as §1
Series [8] deals with Serratia marcescens. The series is described as follows: Compound was tested for antimicrobial activity against Serratia marcescens 16. The class given is functional. The method, boiled down: as §1
The nature of series [9]: Lethal dose was measured in rat after iv administration. Type of series: toxicity, organism-based. The note with it: in vivo. The method, boiled down:
(§4)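 Each compound was suspended in 0.5% cmc and given by the stated route. Deaths were counted within 1 week, and LD50 was calculated by the method of Weil.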

Series [10] concerns Klebsiella pneumoniae. Put plainly: Compound was tested for antimicrobial activity against Klebsiella pneumonia IFO3512. The class given is functional. The method in brief: as §1
Series [11] concerns Staphylococcus aureus. Put plainly: Compound was tested for antimicrobial activity against Staphylococcus aureus FDA207PJC-1. Type of series: functional. Details: unit: µg/mL. The method in brief:
as §1

The test system of series [12] is Mus musculus. The series is described as follows: Serum concentration in mice, after oral administration at a dose of 100 mg/kg p.o. at 1 hr. The class given is functional, organism-based. Also noted: dose 100 mg/kg. The method, boiled down: (§5)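 Mice were given compound orally as a suspension in 0.5% sodium carboxymethyl cellulose at 100 mg/kg (NFLX-equivalent dose). Animals were killed by bleeding at 0.5, 1.0, 2.0 and 4.0 h. Serum norfloxacin and parent compound were measured by HPLC.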

Series [13] concerns Mus musculus. The series is described as follows: Serum Levels in mice, after oral administration at a dose of 100 mg/kg p.o. at 5 hr. Also noted: dose 100 mg/kg. The class given is functional, organism-based.
For series [14], the system named is Mus musculus. The series is described as follows: Serum Levels in mice, after oral administration at a dose of 100 mg/kg p.o. at 2 hr. The class given is functional, organism-based. Details: dose 100 mg/kg. The method in brief: as §5
The test system of series [15] is Mus musculus. Put plainly: Serum Levels in mice, after oral administration at a dose of 100 mg/kg p.o. at 1 hr. The class given is functional, organism-based. Also noted: dose 100 mg/kg. The method in brief:
as §5

The test system of series [16] is Mus musculus. Put plainly: Serum concentration in mice, after oral administration at a dose of 50 mg/kg p.o. at 2 hr. The class given is functional, organism-based. Details: dose 50 mg/kg.
The test system of series [17] is Mus musculus. Put plainly: Compound was tested for antimicrobial activity in mice infected with Escherichia coli KC-14, po. The class given is functional. The method in brief:
as §2

Series [18] relates to Mus musculus. The series is described as follows: Serum concentration in mice, after oral administration at a dose of 100 mg/kg p.o. at 0.5 h. Type of series: functional, organism-based. Also noted: dose 100 mg/kg. The method, boiled down:
as §5

Series [19] relates to Mus musculus. The series is described as follows: Serum concentration in mice, after oral administration at a dose of 100 mg/kg p.o. at 5 hr. Details: dose 100 mg/kg. The class given is functional, organism-based.
The test system of series [20] is Mus musculus. Put plainly: (§6) Serum concentration in mice, after oral administration at a dose of 100 mg/kg p.o. at 2 hr. The class given is functional, organism-based. Also noted: dose 100 mg/kg. The method, boiled down: as §5
Series [21] relates to Mus musculus. Put plainly: Serum Levels in mice, after oral administration at a dose of 100 mg/kg p.o. at 0.5 h. Type of series: functional, organism-based. Details: dose 100 mg/kg. The method in brief:
as §5

Series [22] is described as follows: Compound was evaluated for area under curve doses in […] at 100 mg/kg po. Type of series: functional, organism-based. Also noted: dose 100 mg/kg.
For series [23], the system named is Mus musculus. The description is as §6. The class given is functional, organism-based. Also noted: dose 100 mg/kg. The method, boiled down: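 Compound was suspended in 0.5% sodium carboxymethyl cellulose and given orally to mice at 100 mg/kg, as a dose equivalent to 100 mg/kg NFLX. Mice were killed by bleeding at 0.5, 1.0, 2.0 and 4.0 h. Serum NFLX and parent compound were each measured by HPLC.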
The source holds these as a separate data set.

Series [24] deals with Mus musculus. Put plainly: Compound was tested for antimicrobial activity in mice infected with Staphylococcus aureus smith, po. The class given is functional. The method in brief: as §2
Series [25] is described as follows: Lethal dose was measured in rat after oral administration. Type of series: toxicity, organism-based. Conditions: in vivo. The method, boiled down:
as §4

Regarding `CCn1cc(C(=O)O)c(=O)c2cc(F)c(N3CCNCC3)cc21` [NORFLOXACIN], the Activity is 0.78 in series [1]; 0.2 in [5]; 0.39 in series [6]; 0.39 in series [7]; 0.78 in [8]; 0.2 in series [10]. The compound further yielded an Activity in series [11] of 0.39. For the same compound, the ED50 in series [2] is 4.38 mg/kg; in series [3], 59 mg/kg; in series [4] it was 36.4 mg/kg. In addition, the LD50 in series [9] came to 314 mg/kg.
For `CCn1cc(C(=O)O)c(=O)c2cc(F)c(N3CCN(CC(C)O)CC3)cc21` (stereo not given), the Serum concentration is 20.2 µg/mL in series [12]; 4.48 µg/mL in [16]; 19.5 µg/mL in [18]; 2.82 µg/mL in series [19]; 6.93 µg/mL in [20]. Also, the Serum level stood at 2.21 in series [13], 11.8 µg/mL in [14], 27.1 in [15] and 13.6 µg/mL in series [21]. Also, the Activity was determined as 6.25 in [1]; 0.78 in [5]; 0.78 in series [6]; 0.78 in series [7]; 3.12 in series [8]; 0.2 in series [10]. Besides, the Activity in series [11] worked out at 0.39. Also, the 50% effective dose (ED50) in series [2] amounted to 3.9 mg/kg; in series [17] it was 3.5 mg/kg.
Consider `CCn1cc(C(=O)O)c(=O)c2cc(F)c(N3CCN(CCC(C)=O)CC3)cc21`, for which the Serum concentration worked out at 3.55 µg/mL in series [12], 7.06 µg/mL in [18], 1.18 µg/mL in series [19] and 2.22 µg/mL in series [23]. Also, the Activity was found to be 0.78 in series [1]; 0.2 in series [5]; 0.78 in series [6]; 0.39 in series [7]; 0.78 in series [8]; 0.2 in series [10]. Also, in series [11], the Activity was determined as 0.78. This compound registered a 50% effective dose (ED50) in series [2] of 2.34 mg/kg. In [22], this compound displayed an AUC of 12.9.
For `CCn1cc(C(=O)O)c(=O)c2cc(F)c(N3CCN(CC(=O)c4ccccc4)CC3)cc21`, the Activity is given as 1.56 in [1]; 0.39 in series [5]; 0.78 in series [6]; 0.78 in [7]; 1.56 in [8]; 0.78 in series [10]. This compound also had an Activity in series [11] of 0.78. This compound had an ED50 in series [2] of over 7.5 mg/kg.
`CCn1cc(C(=O)O)c(=O)c2cc(F)c(N3CCN(C(C)C(C)=O)CC3)cc21` (stereo not given): the Activity is 12.5 in [1]; 1.56 in [5]; 3.13 in [6]; 0.78 in series [7]; 12.5 in series [8]; 0.78 in series [10]. Besides, in series [11], the Activity came to 0.78. Besides, the ED50 in series [2] is 3.53 mg/kg.
As to `CCn1cc(C(=O)O)c(=O)c2cc(F)c(N3CCN(CC(=O)C(C)(C)C)CC3)cc21`, the Serum concentration was found to be 15.4 µg/mL in series [12], 19.6 µg/mL in series [18], 6.73 µg/mL in series [19] and 9.4 µg/mL in series [23]. The Activity in [1] is 50; in [5], 3.13; in series [6] it was 12.5; in [7], 0.78; in series [8], under 100; in series [10] it was 0.78. For the same compound, the Activity in series [11] is on record as 0.78. The ED50 in series [2] was found to be 7.13 mg/kg.
`CCn1cc(C(=O)O)c(=O)c2cc(F)c(N3CCN(C(C)(C)C(C)=O)CC3)cc21`: the Activity in series [1] turned out to be 6.25; in series [5], 1.56; in series [6], 3.13; in [7], 0.39; in series [8], 6.25; in series [10], 0.39. The Activity in series [11] was determined as 0.78. The compound also gave an ED50 in series [2] of 6.06 mg/kg.
In the case of `CCn1cc(C(=O)O)c(=O)c2cc(F)c(N3CCN(CC(C)=O)CC3)cc21`, the Serum concentration in [12] was 7.29 µg/mL; in series [16] it was 8.88 µg/mL; in [18], 23.6 µg/mL; in [19], 0.46 µg/mL; in series [23], 2.69 µg/mL. For the same compound, the Activity in series [1] was found to be 6.25; in series [5], 0.78; in series [6] it was 1.56; in [7] it was 0.39; in series [8], 6.25; in series [10] it was 0.2. The same compound showed an Activity in series [11] of 0.39. The ED50 is 0.95 mg/kg in series [2], 18.5 mg/kg in series [3] and 12.6 mg/kg in series [24]. Besides, the LD50 in series [9] was 684 mg/kg; in [25], over 4000 mg/kg.
